Source: ChEMBL document CHEMBL5036324 (J Med Chem, 2021)
The source made the active and inactive calls. The rule behind the calls is not given here.

Key:
[1] = target: T1, TLR7 and TLR8 (Homo sapiens) (UniProt Q9NYK1+Q9NR97); assay: Agonist activity at human TLR7/8 expressed in human PBMC cells assessed as induction of TNFalpha production by measuring concentration required to induce maximal response incubated for 12 hrs by multiplexed immunoassay; type: cell-based; details: filed as agonist
In short: (§1)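 Healthy-volunteer PBMCs from a single donor were isolated by Ficoll−Hypaque gradient and plated at 2.0 × 10⁶ cells/mL. They were stimulated for 12 h with escalating compound concentrations. Supernatants were assayed in duplicate on a 41-analyte magnetic bead cytokine/chemokine panel read by Luminex. EC_max is the concentration giving maximal cytokine induction.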

[2] = target: T1, TLR7 and TLR8 (Homo sapiens); assay: Agonist activity at human TLR7/8 expressed in human PBMC cells assessed as induction of INF-gamma production by measuring concentration required to induce maximal response incubated for 12 hrs by multiplexed immunoassay; type: cell-based; details: filed as agonist; in short: as §1
[3] = target: T1, TLR7 and TLR8 (Homo sapiens); assay: Agonist activity at human TLR7/8 expressed in human PBMC cells assessed as induction of IP-10 production by measuring concentration required to induce maximal response incubated for 12 hrs by multiplexed immunoassay; type: cell-based; details: filed as agonist; in short: as §1
[4] = target: T1, TLR7 and TLR8 (Homo sapiens); assay: Agonist activity at human TLR7/8 expressed in human PBMC cells assessed as induction of IL-12p40 production by measuring concentration required to induce maximal response incubated for 12 hrs by multiplexed immunoassay; type: cell-based; details: filed as agonist; in short: as §1
[5] = system: CT26; assay: Synergistic antitumor activity against mouse CT26 cells implanted in BALB/c mouse assessed as suppression of tumor growth at 12.5 ug, ip administered once a week in presence of anti-PD-1 antibodies and measured every 3 days for 23 days; type: functional, organism-based; details: dose 12.5 µg, time 23.0 day
[6] = Toxicity in BALB/c mouse implanted with mouse CT26 cells assessed as decrease in body weight at 0.9 g, ip administered on day 4; type: organism-based; details: in vivo
In short: (§2)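 CT26 cells were grown in DMEM with 10% FBS at 37 °C, 5% CO2, and implanted subcutaneously in BALB/c mice. At a mean tumor volume of 100 mm³, mice were randomized (n = 5 per group). The TLR7/8 agonist was given ip at 25 μg once weekly, with or without anti-PD-1 antibody at 200 μg ip twice weekly. Body weight was tracked over time.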

[7] = Toxicity in BALB/c mouse implanted with mouse CT26 cells assessed as decrease in body weight at 1.2 g, ip administered on day 4 in combination with anti-PD-1 antibodies; type: organism-based; details: in vivo; in short: as §2
[8] = Toxicity in BALB/c mouse implanted with mouse CT26 cells assessed as reduction in survival at 25 ug, ip administered once a week in presence of anti-PD-1 antibodies and measured 60 days post tumor implantation; type: organism-based; details: in vivo, 1440 h, dose 25 µg, time 60 day
In short: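 Survival study in CT26-bearing BALB/c mice (n = 10 per group), treated from a tumor volume of 100 mm³. Dosing was 25 μg agonist ip once weekly plus anti-PD-1 antibody at 200 μg ip twice weekly; IgG isotype was the control. Mice were euthanized on signs of distress or at a total tumor size of 2000 mm³.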

[9] = system: CT26; assay: Antitumor activity against mouse CT26 cells implanted in BALB/c mouse assessed as fold increase in infiltration of CD11c+ in tumor cells at 25 ug, ip administered once a week for 23 days by flow cytometry analysis relative to R848; type: functional; details: dose 25 µg; time 23 day
In short: (§3)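 CT26-bearing BALB/c mice (n = 5) were treated ip once weekly with agonist, alone or with anti-PD-1 (200 μg, twice weekly). Tumours were harvested 23 days after implantation, enzymatically and mechanically dissociated into single cells, and stained for surface markers plus intracellular FoxP3 after fixation/permeabilisation. Cells were gated within CD45⁺ for CD11c⁺ DCs, CD11b⁺F4/80⁺MHCII⁺ (M1), CD206⁺ (M2), CD3/CD4/CD8, and CD4⁺CD25⁺FoxP3⁺ Treg, then analysed by flow cytometry.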

[10] = system: CT26; assay: Antitumor immunity against mouse CT26 cells implanted in BALB/c mouse assessed as increase in infiltration of CD8+ T cytotoxic lymphocytes at 25 ug, ip administered once a week for 23 days by flow cytometry analysis; type: functional, organism-based; details: dose 25.0 µg, time 23.0 day; in short: as §3
[11] = system: CT26; assay: Antitumor immunity against mouse CT26 cells implanted in BALB/c mouse assessed as increase in infiltration of CD8+ T cytotoxic lymphocytes at 25 ug, ip administered once a week with anti-PD-1 antibody for 23 days by flow cytometry analysis; type: functional, organism-based; details: dose 25.0 µg, time 23.0 day; in short: as §3
[12] = target: hERG (KCNH2) (Homo sapiens, UniProt Q12809); assay: Inhibition of hERG expressed in HEK293 cells at 3 uM relative to control; type: cell-based; details: HEK293 cells expressing hERG
Chain of hERG (KCNH2) (Q12809 whole entry): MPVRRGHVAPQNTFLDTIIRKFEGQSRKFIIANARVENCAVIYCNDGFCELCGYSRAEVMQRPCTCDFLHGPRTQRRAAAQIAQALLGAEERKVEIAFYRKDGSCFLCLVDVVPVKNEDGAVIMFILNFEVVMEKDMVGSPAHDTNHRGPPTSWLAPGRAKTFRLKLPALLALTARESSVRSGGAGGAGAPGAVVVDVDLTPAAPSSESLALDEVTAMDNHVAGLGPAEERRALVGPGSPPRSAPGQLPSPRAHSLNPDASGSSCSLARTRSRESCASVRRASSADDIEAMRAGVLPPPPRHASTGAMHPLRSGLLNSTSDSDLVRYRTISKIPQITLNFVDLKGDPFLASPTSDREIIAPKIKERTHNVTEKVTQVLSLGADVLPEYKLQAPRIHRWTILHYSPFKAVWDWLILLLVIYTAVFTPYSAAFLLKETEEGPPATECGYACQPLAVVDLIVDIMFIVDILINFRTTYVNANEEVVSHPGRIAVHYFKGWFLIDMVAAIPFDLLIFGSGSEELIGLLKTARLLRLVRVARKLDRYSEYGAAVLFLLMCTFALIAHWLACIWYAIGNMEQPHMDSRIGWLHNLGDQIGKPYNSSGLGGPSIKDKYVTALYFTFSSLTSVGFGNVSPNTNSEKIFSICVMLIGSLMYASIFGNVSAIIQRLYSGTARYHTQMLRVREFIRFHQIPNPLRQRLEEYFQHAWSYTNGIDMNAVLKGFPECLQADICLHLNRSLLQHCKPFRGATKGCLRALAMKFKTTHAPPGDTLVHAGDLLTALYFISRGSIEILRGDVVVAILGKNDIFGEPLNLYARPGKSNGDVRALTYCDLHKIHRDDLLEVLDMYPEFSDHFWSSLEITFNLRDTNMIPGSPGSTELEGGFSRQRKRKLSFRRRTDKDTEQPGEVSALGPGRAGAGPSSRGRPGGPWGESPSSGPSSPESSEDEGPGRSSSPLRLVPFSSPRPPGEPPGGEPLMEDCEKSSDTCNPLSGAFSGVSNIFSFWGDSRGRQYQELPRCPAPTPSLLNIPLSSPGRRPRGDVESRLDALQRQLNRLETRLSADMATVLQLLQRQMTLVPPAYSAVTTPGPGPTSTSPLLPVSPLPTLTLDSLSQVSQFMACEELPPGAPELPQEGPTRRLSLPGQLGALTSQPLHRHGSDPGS

[13] = Acute toxicity in BALB/c mouse assessed as mortality at 100 mg/kg, ip administered as single dose; type: organism-based; details: in vivo
[14] = target: T1, TLR7 and TLR8 (Homo sapiens); assay: Agonist activity at human TLR7/8 expressed in human PBMC cells assessed as induction of MCP-1 production by measuring concentration required to induce maximal response incubated for 12 hrs by multiplexed immunoassay; type: cell-based; details: filed as agonist; in short: as §1
[15] = target: T1, TLR7 and TLR8 (Homo sapiens); assay: Agonist activity at human TLR7/8 expressed in human PBMC cells assessed as induction of G-CSF production by measuring concentration required to induce maximal response incubated for 12 hrs by multiplexed immunoassay; type: cell-based; details: filed as agonist; in short: as §1
[16] = system: CT26; assay: Antitumor immunity against mouse CT26 cells implanted in BALB/c mouse assessed as increase in Teff/Treg ratio at 25 ug, ip administered once a week with anti-PD-1 antibody for 23 days by flow cytometry analysis; type: functional, organism-based; details: dose 25.0 µg, time 23.0 day; in short: as §3
[17] = target: T1, TLR7 and TLR8 (Homo sapiens); assay: Agonist activity at human TLR7/8 expressed in human PBMC cells assessed as induction of INFgamma production at 0.1 to 32 ug/ml incubated for 12 hrs by multiplexed immunoassay; type: cell-based; details: filed as agonist, dose 0.1-32 µg/ml; in short: as §1
[18] = target: T1, TLR7 and TLR8 (Homo sapiens); assay: Agonist activity at human TLR7/8 expressed in human PBMC cells assessed as induction of IL-12 production at 0.1 to 32 ug/ml incubated for 12 hrs by multiplexed immunoassay; type: cell-based; details: filed as agonist, dose 0.1-32 µg/ml; in short: as §1
[19] = system: CT26; assay: Antitumor activity against mouse CT26 cells implanted in BALB/c mouse assessed as reduction in tumor volume at 25 ug, ip administered once a week in presence of anti-PD-1 antibodies and measured every 3 days for 23 days; type: functional, organism-based; details: dose 25.0 µg, time 23.0 day
In short: (§4)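 Subcutaneous CT26 tumours were grown in BALB/c mice, with cells cultured in DMEM/10% FBS. At a mean tumour size of 100 mm³, mice were randomised (n = 5/group). Agonist was given ip once weekly; anti-PD-1 or IgG isotype was given ip at 200 μg twice weekly. Tumour volume (V = 1/2ab²) was measured every 3 days. Mice were euthanised at 2000 mm³.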

[20] = system: CT26; assay: Antitumor activity against mouse CT26 cells implanted in BALB/c mouse assessed as tumor growth inhibition at 50 ug, ip administered once a week and measured every 3 days for 23 days relative to control; type: functional; details: dose 50 µg; time 23 day; in short: as §4
[21] = system: CT26; assay: Antitumor activity against mouse CT26 cells implanted in BALB/c mouse assessed as tumor growth inhibition at 50 ug, ip administered once a week in presence of anti-PD-1 antibodies and measured every 3 days for 23 days relative to control; type: functional; details: dose 50 µg; time 23 day; in short: as §4
[22] = Subacute toxicity in BALB/c mouse assessed as body weight loss at 1.73 g, ip administered as single dose; type: organism-based; details: in vivo
In short: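 Subacute study in BALB/c mice, with treated and control groups. Body weight was recorded every day. Spleens were weighed and photographed, and tissues were examined by H&E staining.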

Structure (SMILES): CCCCNc1nc(N)nc2ccc(Cc3ccc(CN(C)C)cc3)nc12
- ECmax [1]: 0.1 µg/mL
- ECmax [2]: 0.1 µg/mL
- ECmax [3]: 0.1 µg/mL
- ECmax [4]: 0.1 µg/mL
- Activity [5]: Active
- Activity [6]: Toxic
- Activity [7]: Toxic
- Activity [8]: Non-Toxic
- fold change (FC) [9]: 2
- Activity [10]: Active
- Activity [11]: Active
- inhibition at 3 µM [12]: 63.2%
- Activity [13]: Toxic
- ECmax [14]: 0.1 µg/mL
- ECmax [15]: 0.1 µg/mL
- Activity [16]: Active

Structure (SMILES): COCCNc1nc(N)nc2ccc(Cc3ccc(CN(C)C)cc3)nc12
- Activity [17]: Active
- Activity [18]: Active
- Activity [19]: Active
- TGI [20]: 82.8%
- TGI [21]: 88.9%
- Activity [22]: Toxic
